In ChEMBL document CHEMBL2146397, “The Substrate-Activity-Screening methodology applied to receptor tyrosine kinases: a proof-of-concept study” (Eur J Med Chem, 2012):
Active and inactive are the calls of the source. The calls are words filed in the database; no cut-off is given here. Numbered stars: 1 amine (or outer) side, 2 acyl side, 3 side chain; on linkers, the order of the positions; unused ones are H or OH. Square brackets hold non-standard residues; d marks the D form. Peptide text beside a SMILES is read from it. * marks the point of attachment. X7 = O=C([C@H](Cc1ccc(C(O)P(=O)(O)O)cc1)N[*:1])[*:2]; Trp(6-Cl) = N[C@@H](Cc1c[nH]c2cc(Cl)ccc12)C(=O)O; Phe(4-Cl) = N[C@@H](Cc1ccc(Cl)cc1)C(=O)O; X2 = O=C(O)[C@H]1CCCC[C@@H]1C(=O)*; 3Pal = N[C@@H](Cc1cccnc1)C(=O)O

Legend:
[1] = Solubility of the compound at >1 mM; type: physicochemical
[2] = target: T1, Insulin-like growth factor 1 receptor (Homo sapiens, UniProt P08069); assay: Activity at pre-activated human GST-His6-tagged IGF-1R expressed in Sf9 cells assessed as initial phosphorylation rate at 10 uM measured every 2 mins for 60 mins by Michaelis-Menten constant based ADP Quest assay
How it was run: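 Reaction buffer was the same plus 0.1 mg/mL BSA, with kinase, peptide substrate and detection reagents. Started with ATP; fluorescence read every 2 min for 60 min; 3 independent experiments.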

[3] = target: T1, Insulin-like growth factor 1 receptor; assay: Inhibition of pre-activated human GST-His6-tagged IGF-1R expressed in Sf9 cells using Ac-EAEDEPEGDYFEWLE-NHMe as substrate after 25 mins by luminescence assay
[4] = target: T1, Insulin-like growth factor 1 receptor; assay: Activity at pre-activated human GST-His6-tagged IGF-1R expressed in Sf9 cells up to 1 mM measured every 2 mins for 60 mins by Michaelis-Menten constant based ADP Quest assay
How it was run: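 Reactions used the same buffer plus 0.1 mg/mL BSA, pre-activated GST-His6-IGF-1R, peptide substrate titrated up to 1 mM, and ADP Quest reagents. ATP started the reaction. Fluorescence was read every 2 min for 60 min. KM came from a Michaelis-Menten fit, n = 3 independent experiments.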

T1 sequence (P08069 31-736 limits assumed): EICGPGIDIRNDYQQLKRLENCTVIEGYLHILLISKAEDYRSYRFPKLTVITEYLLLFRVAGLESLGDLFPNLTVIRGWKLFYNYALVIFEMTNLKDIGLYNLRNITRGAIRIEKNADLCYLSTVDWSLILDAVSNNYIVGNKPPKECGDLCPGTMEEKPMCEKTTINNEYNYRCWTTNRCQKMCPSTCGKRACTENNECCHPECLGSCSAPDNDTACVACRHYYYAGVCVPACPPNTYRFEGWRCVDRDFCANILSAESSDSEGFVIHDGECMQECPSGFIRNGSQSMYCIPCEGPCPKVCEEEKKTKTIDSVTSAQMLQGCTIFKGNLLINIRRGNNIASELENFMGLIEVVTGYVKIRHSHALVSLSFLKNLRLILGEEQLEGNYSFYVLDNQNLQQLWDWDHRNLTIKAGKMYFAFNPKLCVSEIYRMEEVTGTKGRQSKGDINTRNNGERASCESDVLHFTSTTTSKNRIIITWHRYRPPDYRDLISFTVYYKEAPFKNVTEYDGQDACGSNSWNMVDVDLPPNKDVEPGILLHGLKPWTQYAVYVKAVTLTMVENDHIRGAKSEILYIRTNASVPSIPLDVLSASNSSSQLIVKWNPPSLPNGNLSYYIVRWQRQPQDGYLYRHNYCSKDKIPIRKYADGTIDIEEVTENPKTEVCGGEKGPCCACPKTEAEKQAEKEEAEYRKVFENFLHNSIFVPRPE
T1 sequence (P08069 741-1367 limits assumed): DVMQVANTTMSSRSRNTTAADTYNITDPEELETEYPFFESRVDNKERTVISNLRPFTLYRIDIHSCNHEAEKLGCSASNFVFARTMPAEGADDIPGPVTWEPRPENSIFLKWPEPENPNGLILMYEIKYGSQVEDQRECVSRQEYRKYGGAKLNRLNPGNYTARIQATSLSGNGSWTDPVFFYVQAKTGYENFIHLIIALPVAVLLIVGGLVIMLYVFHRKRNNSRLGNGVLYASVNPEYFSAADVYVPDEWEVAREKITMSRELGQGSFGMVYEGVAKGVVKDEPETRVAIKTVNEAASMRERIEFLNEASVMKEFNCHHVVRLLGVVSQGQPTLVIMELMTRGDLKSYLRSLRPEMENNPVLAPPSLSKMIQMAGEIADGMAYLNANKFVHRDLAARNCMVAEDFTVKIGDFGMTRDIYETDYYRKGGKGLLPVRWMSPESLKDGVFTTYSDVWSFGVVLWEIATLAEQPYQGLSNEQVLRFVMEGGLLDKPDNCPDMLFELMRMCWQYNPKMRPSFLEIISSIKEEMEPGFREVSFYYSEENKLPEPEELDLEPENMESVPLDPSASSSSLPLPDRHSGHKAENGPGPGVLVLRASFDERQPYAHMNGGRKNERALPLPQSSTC

Compound | solubility [1] | Activity [2] [nM/s] | further results
CNC(=O)[C@H](Cc1c[nH]c2ccccc12)NC(=O)[C@H](CCC(=O)O)NC(=O)[C@H](Cc1ccccc1)NC(=O)[C@H](Cc1ccc(O)cc1)NC(=O)[C@H](Cc1cccnc1)NC(C)=O | Insoluble | 0.4 | –
CNC(=O)[C@H](Cc1ccc(Cl)cc1)NC(=O)[C@H](CCC(=O)O)NC(=O)[C@H](Cc1ccccc1)NC(=O)[C@H](Cc1ccc(C(O)P(=O)(O)O)cc1)NC(=O)[C@H](Cc1cccnc1)NC(C)=O (some centres not stated) (Ac-[3Pal][X7]FE[Phe(4-Cl)]-NHMe) | – | – | IC50 [3]: 489 µM
CNC(=O)[C@H](Cc1c[nH]c2ccccc12)NC(=O)[C@H](CCC(=O)O)NC(=O)[C@H](Cc1ccccc1)NC(=O)[C@@H](N)Cc1ccc(O)cc1 (HELM PEPTIDE1{Y.F.E.W.[CN[*:1]]}$$$$V2.0) | – | – | Activity [4]: inactive
CNC(=O)[C@H](Cc1c[nH]c2ccccc12)NC(=O)[C@H](CCC(=O)O)NC(=O)[C@H](Cc1ccccc1)NC(=O)[C@H](Cc1ccc(O)cc1)NC(C)=O (HELM PEPTIDE1{[ac].Y.F.E.W.[CN[*:1]]}$$$$V2.0) | – | 0.17 | –
CNC(=O)[C@H](Cc1ccc(Cl)cc1)NC(=O)[C@H](CCC(=O)O)NC(=O)[C@H](Cc1ccccc1)NC(=O)[C@H](Cc1ccc(O)cc1)NC(=O)[C@H]1CCCC[C@@H]1C(=O)O (X2-YFE[Phe(4-Cl)]-NHMe) | – | 4 | –

Further lines, with some results ahead:

solubility [1] | Activity [2] [nM/s] | Compound | further results
Insoluble | – | CNC(=O)[C@@H](Cc1c[nH]c2ccccc12)NC(=O)[C@H](CCC(=O)O)NC(=O)[C@H](Cc1ccccc1)NC(=O)[C@H](Cc1ccc(O)cc1)NC(=O)[C@H](CCC(=O)O)NC(C)=O | –
Insoluble | – | CNC(=O)[C@@H](Cc1c[nH]c2ccccc12)NC(=O)[C@H](CCC(=O)O)NC(=O)[C@H](Cc1ccccc1)NC(=O)[C@H](Cc1ccc(O)cc1)NC(=O)[C@H](Cc1cccnc1)NC(C)=O | –
Insoluble | – | CNC(=O)[C@H](Cc1ccc(Cl)cc1)NC(=O)[C@H](CCC(=O)O)NC(=O)[C@H](Cc1ccccc1)NC(=O)[C@H](Cc1ccc(O)cc1)NC(=O)[C@H](Cc1cccnc1)NC(C)=O (Ac-[3Pal]YFE[Phe(4-Cl)]-NHMe) | –
– | 0.46 | CNC(=O)[C@H](Cc1ccccc1)NC(=O)[C@H](CCC(=O)O)NC(=O)[C@H](Cc1ccccc1)NC(=O)[C@H](Cc1ccc(O)cc1)NC(=O)[C@H](CC(N)=O)NC(C)=O (HELM PEPTIDE1{[ac].N.Y.F.E.F.[CN[*:1]]}$$$$V2.0) | –
– | 2.8 | CNC(=O)[C@H](Cc1c[nH]c2ccccc12)NC(=O)[C@H](CCC(=O)O)NC(=O)[C@H](Cc1ccccc1)NC(=O)[C@H](Cc1ccc(O)cc1)NC(=O)[C@H](CC(N)=O)NC(C)=O (HELM PEPTIDE1{[ac].N.Y.F.E.W.[CN[*:1]]}$$$$V2.0) | –
– | 7.5 | CNC(=O)[C@H](Cc1c[nH]c2cc(Cl)ccc12)NC(=O)[C@H](CCC(=O)O)NC(=O)[C@H](Cc1ccccc1)NC(=O)[C@H](Cc1ccc(O)cc1)NC(=O)[C@H]1CCCC[C@@H]1C(=O)O (X2-YFE[Trp(6-Cl)]-NHMe) | –
